The array DNA melting data of Ke et al. (doi:10.1101/2024.01.08.574731)

Key:
[1] = melting temperature; fluorescence melt of hairpins on a sequencing array, two-state fit, raised by 9.35 °C to match UV melts; conditions: sodium 0.088 M
Procedure, shortened: (§1)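 Two-state fits, bootstrapped, provided melting temperature and folding enthalpy from Cy3 fluorescence normalised to pre-quench Cy3 and to control constructs. Library hairpins with annealed Cy3 and quencher oligos were imaged on a sequenced MiSeq flow cell in 50 mM Na-HEPES pH 8.0, 25 mM NaCl, at 2.5 °C intervals up to 60 °C. Four replicates were combined with inverse-variance weighting. A 9.35 °C upward shift was applied to fitted temperatures to match UV melts.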

[2] = folding enthalpy; higher = less favourable; fluorescence melt of hairpins on a sequencing array, two-state fit; conditions: sodium 0.088 M
Procedure, shortened: as §1

GTCCAAGAAATTGGAC ((((((....))))))
Tm [1]: 53 °C | folding enthalpy [2]: -26.5 kcal/mol

GTCCAAGGAAACTTGAAC ((.((((....)))).))
Tm [1]: 29.2 °C | folding enthalpy [2]: -16.9 kcal/mol

GTCCAATCGAAAGATGAC (((..(((....))))))
Tm [1]: 29.1 °C | folding enthalpy [2]: -13.9 kcal/mol

GTCCACGAAAGTGAAGAC ((((((....)))..)))
Tm [1]: 40.4 °C | folding enthalpy [2]: -23.1 kcal/mol

GTCCACGAAAGTGAGGAC ((((((....)))..)))
Tm [1]: 46.4 °C | folding enthalpy [2]: -21.9 kcal/mol

GTCCACGAAAGTGCCGAC ((((((....)))..)))
Tm [1]: 31.5 °C | folding enthalpy [2]: -12.8 kcal/mol

GTCCACGAAAGTGGGAC ((((((....))).)))
Tm [1]: 58.3 °C | folding enthalpy [2]: -13.6 kcal/mol

GTCCACGAAAGTGGGGAC ((((((....)))..)))
Tm [1]: 46.4 °C | folding enthalpy [2]: -10.4 kcal/mol

GTCCACGAAAGTGTTGAC ((((((....)))..)))
Tm [1]: 31.6 °C | folding enthalpy [2]: -17 kcal/mol

GTCCACTCGAAAGAGGAC (((..(((....))))))
Tm [1]: 37.4 °C | folding enthalpy [2]: -23 kcal/mol

GTCCAGAAATGGAC (((((....)))))
Tm [1]: 52.9 °C | folding enthalpy [2]: -24.8 kcal/mol

GTCCAGCCGAAAGGCGAC (((..(((....))))))
Tm [1]: 40.6 °C | folding enthalpy [2]: -9.75 kcal/mol

GTCCAGCGAAAGCTAGAC (((.(((....))).)))
Tm [1]: 46.4 °C | folding enthalpy [2]: -22.1 kcal/mol

GTCCAGCGAAAGCTCGAC (((.(((....))).)))
Tm [1]: 43.2 °C | folding enthalpy [2]: -20.7 kcal/mol

GTCCAGCGAAAGCTTGAC (((.(((....))).)))
Tm [1]: 49.1 °C | folding enthalpy [2]: -26.2 kcal/mol

GTCCAGGGAAACCTGAAC ((.((((....)))).))
Tm [1]: 35.9 °C | folding enthalpy [2]: -19.5 kcal/mol

GTCCAGGGAAACCTGGAC (((((((....)))))))
Tm [1]: 68.6 °C | folding enthalpy [2]: -33.6 kcal/mol

GTCCATGGAAACATGGAC (((((((....)))))))
Tm [1]: 63.6 °C | folding enthalpy [2]: -41.8 kcal/mol

GTCCCAGAAATGGGAC ((((((....))))))
Tm [1]: 64.3 °C | folding enthalpy [2]: -33.7 kcal/mol

GTCCCAGGAAACCGGGAC (((((.(....).)))))
Tm [1]: 53.2 °C | folding enthalpy [2]: -34.8 kcal/mol

GTCCCAGGAAACTGGGGC (.(((((....))))).)
Tm [1]: 57.5 °C | folding enthalpy [2]: -40.6 kcal/mol

GTCCCCGAAAGGGAAGAC ((((((....)))..)))
Tm [1]: 44.5 °C | folding enthalpy [2]: -13.5 kcal/mol

GTCCCCGAAAGGGCAGAC ((((((....)))..)))
Tm [1]: 36.7 °C | folding enthalpy [2]: -13 kcal/mol

GTCCCCGAAAGGGTCGAC ((((((....)))..)))
Tm [1]: 35.4 °C | folding enthalpy [2]: -13.6 kcal/mol

GTCCGAGAAATCGGAC ((((((....))))))
Tm [1]: 65.9 °C | folding enthalpy [2]: -34.5 kcal/mol

GTCCGAGGAAACTCGAAC ((.((((....)))).))
Tm [1]: 41.3 °C | folding enthalpy [2]: -21.3 kcal/mol

GTCCGAGGAAACTTGGGC (.((.((....)).)).)
Tm [1]: 41 °C | folding enthalpy [2]: -27.9 kcal/mol

GTCCGCGAAAGCGCGAC ((((((....))).)))
Tm [1]: 56.9 °C | folding enthalpy [2]: -20.7 kcal/mol

GTCCGCGAAAGCGCTGAC ((((((....)))..)))
Tm [1]: 38.2 °C | folding enthalpy [2]: -10.6 kcal/mol

GTCCGCTCGAAAGAGGAC (((..(((....))))))
Tm [1]: 47.4 °C | folding enthalpy [2]: -29 kcal/mol

GTCCGGCGAAAGCCCGAC (((.(((....))).)))
Tm [1]: 45.2 °C | folding enthalpy [2]: -20.1 kcal/mol

GTCCGGCGAAAGCCTGAC (((.(((....))).)))
Tm [1]: 51.8 °C | folding enthalpy [2]: -20.9 kcal/mol

GTCCGGGGAAACCTGGGC (.((.((....)).)).)
Tm [1]: 48.3 °C | folding enthalpy [2]: -29.8 kcal/mol

GTCCGGGGAAACTCGGAC (((((.(....).)))))
Tm [1]: 58.9 °C | folding enthalpy [2]: -40.9 kcal/mol

GTCCGGGGAAACTCGGGC (.(((.(....).))).)
Tm [1]: 47.8 °C | folding enthalpy [2]: -21.4 kcal/mol

GTCCGTCGAAAGACCGAC (((.(((....))).)))
Tm [1]: 42.8 °C | folding enthalpy [2]: -21.5 kcal/mol

GTCCGTCGAAAGACTGAC (((.(((....))).)))
Tm [1]: 47.8 °C | folding enthalpy [2]: -28.3 kcal/mol

GTCCGTGGAAACGTGGAC ((((..(....)..))))
Tm [1]: 45.4 °C | folding enthalpy [2]: -21.5 kcal/mol

GTCCTACGAAAGTAAGAC (((.(((....))).)))
Tm [1]: 37 °C | folding enthalpy [2]: -27.3 kcal/mol

GTCCTAGGAAACCAGGAC (((((.(....).)))))
Tm [1]: 45.3 °C | folding enthalpy [2]: -28.6 kcal/mol

GTCCTCACGAAAGTGGAC (((..(((....))))))
Tm [1]: 43 °C | folding enthalpy [2]: -17.2 kcal/mol

GTCCTCCGAAAGGAGAC (((.(((....))))))
Tm [1]: 47.5 °C | folding enthalpy [2]: -15.9 kcal/mol

GTCCTCGAAAGAGTCGAC ((((((....)))..)))
Tm [1]: 32.3 °C | folding enthalpy [2]: -12.3 kcal/mol

GTCCTCGGAAACGAGGGC (.(((((....))))).)
Tm [1]: 62.3 °C | folding enthalpy [2]: -30.3 kcal/mol

GTCCTGAAAAGGAC (((((....)))))
Tm [1]: 55.9 °C | folding enthalpy [2]: -31 kcal/mol

GTCCTGACGAAAGTCGAC (((..(((....))))))
Tm [1]: 29.1 °C | folding enthalpy [2]: -10.3 kcal/mol
